# Source: publication PMC9476207 (ACS Omega, 2022)
# Experiments:
# Experiment in all cases: NCI-60 single-dose antiproliferative screen
# Format in all cases: cell-based
# EKVX = settings: Homo sapiens, 48 h, read-out: growth percent
# Outline: (§1)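 NCI-60 protocol. Lines were grown in RPMI 1640 with 5% FBS and 2 mM L-glutamine, plated and incubated 24 h at 37 °C; time-zero plates were TCA-fixed. The test compound was dissolved in DMSO, diluted in medium with 50 μg/mL gentamicin and given once at a final 10^-5 M (DMSO control) for 48 h. Cells were fixed with cold TCA (1 h, 4 °C) and stained with 0.4% SRB in 1% acetic acid for 10 min. Dye was dissolved in 10 mM Trizma base and read at 515 nm. Growth percent was calculated from time-zero, test and control ODs.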
# HOP-92 = settings: Homo sapiens, HOP-92, 48 h, read-out: growth percent
# Outline: as §1
# IGROV1 = settings: Homo sapiens, IGROV-1, 48 h, read-out: growth percent
# Outline: as §1
# LOX IMVI = settings: Homo sapiens, 48 h, read-out: growth percent
# Outline: as §1
# HCC-2998 = settings: Homo sapiens, HCC 2998, 48 h, read-out: growth percent
# Outline: as §1
# SK-MEL-28 = settings: Homo sapiens, SK-MEL-28, 48 h, read-out: growth percent
# Outline: (§2)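 Cells grown in RPMI 1640 with 5% FBS and 2 mM L-glutamine, plated and held 24 h at 37 °C; time-zero plates TCA-fixed. DMSO stocks were diluted in gentamicin-containing medium to a final 10^-5 M, with a DMSO-only control. Exposure 48 h, 5% CO2. Adherent cells TCA-fixed 1 h at 4 °C, stained with 0.4% SRB, solubilised in 10 mM Trizma base, read at 515 nm. Growth percent derived from ODtzero, ODtest and ODctrl.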
# SK-MEL-2 = settings: Homo sapiens, SK-MEL-2, 48 h, read-out: growth percent
# Outline: as §2
# SK-OV-3 = settings: Homo sapiens, SK-OV-3, 48 h, read-out: growth percent
# Outline: as §2
# SF-268 = settings: Homo sapiens, SF-268, 48 h, read-out: growth percent
# Outline: as §1
# SK-MEL-5 = settings: Homo sapiens, SK-MEL-5, 48 h, read-out: growth percent
# Outline: as §2
# RPMI-8226 = settings: Homo sapiens, RPMI-8226, 48 h, read-out: growth percent
# Outline: as §1
# TK-10 = settings: Homo sapiens, TK-10, 48 h, read-out: growth percent
# Outline: as §2
# NCI/ADR-RES = settings: Homo sapiens, 48 h, read-out: growth percent
# Outline: as §1
# A549/ATCC = settings: Homo sapiens, A549, 48 h, read-out: growth percent
# Outline: as §1
# SR = settings: Homo sapiens, 48 h, read-out: growth percent
# Outline: as §2
# SN12C = settings: Homo sapiens, 48 h, read-out: growth percent
# Outline: as §2
# MALME-3M = settings: Homo sapiens, 48 h, read-out: growth percent
# Outline: as §1
# NCI-H322M = settings: Homo sapiens, 48 h, read-out: growth percent
# Outline: as §1
# MCF-7 = settings: Homo sapiens, MCF7, 48 h, read-out: growth percent
# Outline: as §1
# CCRF-CEM = settings: Homo sapiens, 48 h, read-out: growth percent
# Outline: as §1
# OVCAR-5 = settings: Homo sapiens, OVCAR-5, 48 h, read-out: growth percent
# Outline: as §1
# M14 = settings: Homo sapiens, M14, 48 h, read-out: growth percent
# Outline: as §1
# SF-295 = settings: Homo sapiens, SF-295, 48 h, read-out: growth percent
# Outline: as §1
# 786-0 = settings: Homo sapiens, 786-0, 48 h, read-out: growth percent
# Outline: as §1
# NCI-H522 = settings: Homo sapiens, NCI-H522, 48 h, read-out: growth percent
# Outline: as §1
# BT-549 = settings: Homo sapiens, BT-549, 48 h, read-out: growth percent
# Outline: as §1
# KM12 = settings: Homo sapiens, KM12, 48 h, read-out: growth percent
# Outline: as §1
# RXF 393 = settings: Homo sapiens, RXF 393, 48 h, read-out: growth percent
# Outline: as §1
# CAKI-1 = settings: Homo sapiens, CAKI-1, 48 h, read-out: growth percent
# Outline: as §1
# MDA-MB-468 = settings: Homo sapiens, MDA-MB-468, 48 h, read-out: growth percent
# Outline: as §1
# OVCAR-4 = settings: Homo sapiens, OVCAR-4, 48 h, read-out: growth percent
# Outline: as §1
# HOP-62 = settings: Homo sapiens, HOP-62, 48 h, read-out: growth percent
# Outline: as §1
# MDA-MB-231 ATCC = settings: Homo sapiens, MDA-MB-231, 48 h, read-out: growth percent
# Outline: as §1
# DU-145 = settings: Homo sapiens, DU-145, 48 h, read-out: growth percent
# Outline: as §1
# K-562 = settings: Homo sapiens, K562, 48 h, read-out: growth percent
# Outline: as §1
# SW-620 = settings: Homo sapiens, SW-620, 48 h, read-out: growth percent
# Outline: as §2
SMILES,activity at 10 µM (EKVX),activity at 10 µM (HOP-92),activity at 10 µM (IGROV1),activity at 10 µM (LOX IMVI),activity at 10 µM (HCC-2998),activity at 10 µM (SK-MEL-28),activity at 10 µM (SK-MEL-2),activity at 10 µM (SK-OV-3),activity at 10 µM (SF-268),activity at 10 µM (SK-MEL-5),activity at 10 µM (RPMI-8226),activity at 10 µM (TK-10),activity at 10 µM (NCI/ADR-RES),activity at 10 µM (A549/ATCC),activity at 10 µM (SR),activity at 10 µM (SN12C),activity at 10 µM (MALME-3M),activity at 10 µM (NCI-H322M),activity at 10 µM (MCF-7),activity at 10 µM (CCRF-CEM),other results
"COc1cc(CNC(=O)CCCC/C=C/C(C)C)ccc1OCc1cn(-c2ccc(C)c(C)c2)nn1 [14p, (E)-N-(4-((1-(3,4-Dimethylphenyl)-1H-1,2,3-triazol-4-yl)methoxy)-3-methoxybenzyl)-8-methylnon-6-enamide]",79.3%,80.4%,98.8%,84.5%,101%,112%,90.3%,98.6%,94.6%,81.5%,67.3%,109%,80.6%,82.2%,58.2%,88.4%,107%,101%,86.9%,75.5%,activity at 10 µM (OVCAR-5): 107%; activity at 10 µM (M14): 93.5%; activity at 10 µM (SF-295): 88.8%; activity at 10 µM (786-0): 99.8%; activity at 10 µM (NCI-H522): 80.7%; activity at 10 µM (BT-549): 93.7%; activity at 10 µM (KM12): 97.5%; activity at 10 µM (RXF 393): 98.2%; activity at 10 µM (CAKI-1): 94.3%; activity at 10 µM (MDA-MB-468): 71.8%; activity at 10 µM (OVCAR-4): 84.9%; activity at 10 µM (HOP-62): 97.4%; activity at 10 µM (MDA-MB-231 ATCC): 89.3%; activity at 10 µM (DU-145): 108%; activity at 10 µM (K-562): 74.6%; activity at 10 µM (SW-620): 95.2%
"COc1cc(CNC(=O)C[C@H](C)CCC=C(C)C)ccc1OCc1cn(-c2ccc(Cl)cc2)nn1 [18b, (R)-N-(4-((1-(4-Chlorophenyl)-1H-1,2,3-triazol-4-yl)methoxy)-3-methoxybenzyl)-3,7-dimethyloct-6-enamide]",75.3%,53%,80.2%,59.7%,75.9%,87%,83.6%,72.1%,95.4%,62.8%,75.3%,95.6%,48%,57.1%,65.8%,67.7%,68.3%,83.5%,51.6%,92.9%,activity at 10 µM (OVCAR-5): 80.7%; activity at 10 µM (M14): 90.8%; activity at 10 µM (SF-295): 55.5%; activity at 10 µM (786-0): 84.3%; activity at 10 µM (NCI-H522): 62.9%; activity at 10 µM (BT-549): 87.4%; activity at 10 µM (KM12): 87.7%; activity at 10 µM (RXF 393): 56.1%; activity at 10 µM (CAKI-1): 45.9%; activity at 10 µM (MDA-MB-468): 41.3%; activity at 10 µM (OVCAR-4): 52.7%; activity at 10 µM (HOP-62): 61.5%; activity at 10 µM (MDA-MB-231 ATCC): 59.6%; activity at 10 µM (DU-145): 82.8%; activity at 10 µM (K-562): 53.5%; activity at 10 µM (SW-620): 76.8%
